Legend:
Format in all cases: physicochemical
[1] = Dissociation constant, pKa of compound in water by Sirius T3 apparatus based potentiometric titration analysis
[2] = Dissociation constant, pKa of compound in DMSO by Sirius T3 apparatus based potentiometric titration analysis
[3] = Distribution coefficient, logD of compound at pH 3 by Sirius T3 apparatus based potentiometric titration analysis; conditions: octanol/water
[4] = Distribution coefficient, logD of compound at pH 8 by Sirius T3 apparatus based potentiometric titration analysis; conditions: octanol/water
[5] = Octanol/water partition coefficient, logP of compound by Sirius T3 apparatus based potentiometric titration analysis
How it was run: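 Measured by potentiometric (pH-metric) titration in an immiscible octanol–water biphasic system on a Sirius T3. Run at 25 °C at constant ionic strength (0.15 M KCl), using the pKa values determined earlier on the same instrument. Samples came from 50 mM DMSO stocks.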

[6] = Dissociation constant, pKa of compound measured under acidic conditions by Sirius T3 apparatus based potentiometric titration analysis

SMILES	pKa [1]	pKa [2]	logD [3]	logD [4]	logP [5]	pKa [6]
Cc1cccc(Cc2nnn[nH]2)c1	–	4.73	1.07	-0.96	1.51	–
Cc1cccc(-c2nnn[nH]2)c1	–	4.07	1.1	-0.95	1.75	–
Cc1cccc(Cc2nsc(O)n2)c1	–	6.35	2.02	0.42	2.15	–
Cc1cccc(-c2noc(S)n2)c1	–	2.64	1.44	-0.7	2.65	–
Cc1cccc(Cc2noc(S)n2)c1	–	3.19	1.42	-0.7	2.39	–
Cc1cccc(C2=C(O)COC2=O)c1	–	2.95	1.26	-0.87	2.32	–
Cc1cccc(Cc2noc(O)n2)c1	5.59	–	1.39	-0.42	1.63	–

The next lines start with the values.

pKa [1]	pKa [2]	logD [3]	logD [4]	logP [5]	pKa [6]	SMILES
3.99	–	–	–	–	–	Cc1cccc(C(=O)O)c1
5.12	–	0.8	-1.11	1.14	–	Cc1cccc(-c2noc(O)n2)c1
4.13	–	1.35	-0.7	1.98	–	Cc1cccc(CC(=O)O)c1
> 12	–	–	–	–	4.97	Cc1cccc(/C(N)=N/O)c1
–	4.63	0.44	-1.58	0.97	–	Cc1cccc(CC(=O)NS(C)(=O)=O)c1
> 12	–	–	–	–	5.27	Cc1cccc(C/C(N)=N/O)c1
–	5.99	2.04	0.34	2.22	–	Cc1cccc(-c2nsc(O)n2)c1
> 12	–	–	–	–	–	Cc1cccc(C(N)=O)c1
> 12	–	–	–	–	–	Cc1cccc(CC(N)=O)c1

Reference: ChEMBL document CHEMBL4699541, “Fragment based drug design and diversity-oriented synthesis of carboxylic acid isosteres” (Bioorg Med Chem, 2020)
